The values below come from paper PMC3483883 (Bioorganic & medicinal chemistry letters, 2012).

In general, EC50 refers to the concentration needed to bring the measured effect to its halfway point. A higher EC50 goes with a less potent agent.

Data set [1] concerns the target T1, LdTopIB (Leishmania donovani, UniProt A0A3Q8IHS4+Q8WQM6). The data set is described as follows: Plasmid DNA relaxation assay, LdTopIB. In kind it is biochemical.
Data set [2] has as its system Trypanosoma brucei rhodesiense (bloodstream forms). The data set is described as follows: Antiprotozoal activity against T. brucei rhodesiense bloodstream forms. Type of data set: cell-based. To be noted: read-out: Trypanosoma brucei rhodesiense IC50.
Data set [3] deals with fluconazole resistant Candida albicans strains. To be noted: series of strains; cited from earlier work.
A short description of data set [4]: L6 cell cytotoxicity. The following applies: rat, L6 cells (rat skeletal myoblasts). In kind it is cell-based.
In data set [5] the target is T2, hTopIB (Homo sapiens, UniProt P11387).
T2 sequence (P11387 1-765): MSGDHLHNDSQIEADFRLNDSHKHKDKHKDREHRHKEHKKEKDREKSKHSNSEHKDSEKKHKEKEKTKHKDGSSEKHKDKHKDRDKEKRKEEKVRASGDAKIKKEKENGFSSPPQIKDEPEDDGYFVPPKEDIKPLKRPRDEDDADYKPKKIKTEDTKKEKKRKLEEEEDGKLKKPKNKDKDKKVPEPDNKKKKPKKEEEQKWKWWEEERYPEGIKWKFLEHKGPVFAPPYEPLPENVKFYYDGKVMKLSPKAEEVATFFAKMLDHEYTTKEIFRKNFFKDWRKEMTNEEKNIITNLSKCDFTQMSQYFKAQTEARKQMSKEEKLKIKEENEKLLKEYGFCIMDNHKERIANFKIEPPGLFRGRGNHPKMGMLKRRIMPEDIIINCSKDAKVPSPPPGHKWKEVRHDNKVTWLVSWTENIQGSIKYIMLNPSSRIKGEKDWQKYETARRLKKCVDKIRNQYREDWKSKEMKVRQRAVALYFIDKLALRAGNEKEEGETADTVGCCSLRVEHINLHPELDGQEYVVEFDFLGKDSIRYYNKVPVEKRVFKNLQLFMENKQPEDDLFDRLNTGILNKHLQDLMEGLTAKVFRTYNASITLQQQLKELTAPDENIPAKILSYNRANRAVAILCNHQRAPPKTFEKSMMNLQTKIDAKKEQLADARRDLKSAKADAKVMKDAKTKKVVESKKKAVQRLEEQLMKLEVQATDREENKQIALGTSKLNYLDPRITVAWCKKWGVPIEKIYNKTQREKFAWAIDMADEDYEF
The data set is described as follows: Plasmid DNA relaxation assay, hTopIB. In kind it is biochemical.

Data set [6] has as its target T2, hTopIB. As to the kind of experiment: Supercoiled plasmid DNA TopIB-mediated cleavage assay, hTopIB. Type of data set: biochemical. To be noted: 100 μM.
For data set [7], the system named is Leishmania donovani (axenic amastigotes). The data set is described as follows: Antiprotozoal activity against L. donovani axenic amastigotes. Type of data set: cell-based. The following applies: read-out: Leishmania donovani IC50.
Data set [8] has as its system Murine macrophages BALB/c. As to the kind of experiment: Toxicity against BALB/c murine macrophages. In kind it is cell-based. The following applies: Mus musculus, Macrophage, read-out: Murine macrophages BALB/c IC50.
For data set [9], the system named is Leishmania donovani, Trypanosoma brucei rhodesiense, Trypanosoma cruzi. As to the kind of experiment: Antiprotozoal activity against all the studied protozoa. Type of data set: cell-based. The following applies: read-out: IC50 values against all the studied protozoa. In a few lines:
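In vitro growth-inhibition IC50 against L. donovani, T. cruzi and T. b. rhodesiense. Values are averages of at least two independent assays, each run in duplicate. Reference drugs in the same set are melarsoprol, benznidazole, miltefosine and podophyllotoxin.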

In data set [10] the target is T1, LdTopIB. The data set is described as follows: Supercoiled plasmid DNA TopIB-mediated cleavage assay, LdTopIB. Type of data set: biochemical.
The subject of data set [11] is L. infantum promastigotes. As to the kind of experiment: Activity against L. infantum promastigotes. In kind it is cell-based. To be noted: Leishmania infantum, read-out: IC50 against L. infantum promastigotes.
Data set [12] relates to L. infantum promastigotes. To be noted: 400 μM, 24 h.
Data set [13] has as its target leukotriene B4 ω-oxidase. To be noted: read-out: IC50 leukotriene B4 ω-oxidase; suicide inhibitor; cited from earlier work.

Molecule `CC[C@@]1(O)C(=O)OCc2c1cc1n(c2=O)Cc2cc3ccccc3nc2-1` [CPT, camptothecin, reference compound] showed an EC50 in data set [1] of 0.67 ± 0.08 µM.
As to `Nc1nc(N)nc(Nc2ccc([As]3SCC(CO)S3)cc2)n1` (stereo not shown) [Melarsoprol, reference compound], in data set [2], the IC50 was 0.0075 µM.
As to `CCCCCCCCCCCC#CCCCCC(=O)O` [6-ODA, 6-octadecynoic acid], the “IC50 against fluconazole resistant Candida albicans strains” value in data set [3] was 0.45 to 0.65 µg/mL.
As for `CCCCCCCCCCCCCC#CC(=O)O` [2-HDA, 2-hexadecynoic acid], the IC50 in data set [4] was 340 µM; in data set [7], 17.8 µM; in data set [2], 83.6 µM; in data set [8] it was above 100 µM; in data set [9], 17.8 to 83.6 µM; in data set [11], 14.9 µM. The EC50 was above 100 µM in [5] and 28.7 ± 1.3 µM in data set [1]. In [5], the “inhibition of hTopIB at 100 μM” value is “neither 2-TDA nor 2-HDA was inhibitory”. Further, in data set [6], the “inhibition of hTopIB” value is “no inhibition”. In [10] (100 μM), the “inhibition of catalytic activity of LdTopIB” value is given as “inhibits the catalytic activity”. In addition, the “enzymatic activity of LdTopIB after pre-incubation” value in [10] (pre-incubated 15 min with 100 μM before DNA and CPT) is reported as “fully inhibited”.
`OO` [hydrogen peroxide]: in data set [12], the “apoptotic cells (Annexin-V-FITC)” value is “positive test”.
With `C#CCCCCCCCCCCCCCCCC(=O)O` [17-ODA, 17-octadecynoic acid], the IC50 in [13] is below 5 µM.
For the molecule `CCCCCCCCCCCCCCCC#CC(=O)O` [2-ODA, 2-octadecynoic acid], in [1], a half-maximal effect (EC50) was put at 5.3 ± 0.7 µM.
In the case of `CCCCCCCCCCCC#CC(=O)O` [2-TDA, 2-tetradecynoic acid], the results for the EC50 in data set [5] and in [1] were above 100 µM and 67.8 ± 1.1 µM, respectively. In addition, the “inhibition of hTopIB at 100 μM” value in data set [5] was “neither 2-TDA nor 2-HDA was inhibitory”. Also, in data set [9], the IC50 is 24.7 to 255 µM.
